hERG rescue: shields human hERG channel from block by proarrhythmic agents; activation (rescue from dofetilide block), less the hit threshold, % at 10 µM; AID 1511; CHO-hERG, FluxOR thallium flux, dofetilide IC70 present; Q12809; actives 0.51% (n = 310,000);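 active = activation above the mean of controls blocked by dofetilide plus 5 SD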;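 note: thallium influx through hERG after potassium depolarization seen as dye fluorescence rise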
Target sequence (Q12809 whole entry, looked up): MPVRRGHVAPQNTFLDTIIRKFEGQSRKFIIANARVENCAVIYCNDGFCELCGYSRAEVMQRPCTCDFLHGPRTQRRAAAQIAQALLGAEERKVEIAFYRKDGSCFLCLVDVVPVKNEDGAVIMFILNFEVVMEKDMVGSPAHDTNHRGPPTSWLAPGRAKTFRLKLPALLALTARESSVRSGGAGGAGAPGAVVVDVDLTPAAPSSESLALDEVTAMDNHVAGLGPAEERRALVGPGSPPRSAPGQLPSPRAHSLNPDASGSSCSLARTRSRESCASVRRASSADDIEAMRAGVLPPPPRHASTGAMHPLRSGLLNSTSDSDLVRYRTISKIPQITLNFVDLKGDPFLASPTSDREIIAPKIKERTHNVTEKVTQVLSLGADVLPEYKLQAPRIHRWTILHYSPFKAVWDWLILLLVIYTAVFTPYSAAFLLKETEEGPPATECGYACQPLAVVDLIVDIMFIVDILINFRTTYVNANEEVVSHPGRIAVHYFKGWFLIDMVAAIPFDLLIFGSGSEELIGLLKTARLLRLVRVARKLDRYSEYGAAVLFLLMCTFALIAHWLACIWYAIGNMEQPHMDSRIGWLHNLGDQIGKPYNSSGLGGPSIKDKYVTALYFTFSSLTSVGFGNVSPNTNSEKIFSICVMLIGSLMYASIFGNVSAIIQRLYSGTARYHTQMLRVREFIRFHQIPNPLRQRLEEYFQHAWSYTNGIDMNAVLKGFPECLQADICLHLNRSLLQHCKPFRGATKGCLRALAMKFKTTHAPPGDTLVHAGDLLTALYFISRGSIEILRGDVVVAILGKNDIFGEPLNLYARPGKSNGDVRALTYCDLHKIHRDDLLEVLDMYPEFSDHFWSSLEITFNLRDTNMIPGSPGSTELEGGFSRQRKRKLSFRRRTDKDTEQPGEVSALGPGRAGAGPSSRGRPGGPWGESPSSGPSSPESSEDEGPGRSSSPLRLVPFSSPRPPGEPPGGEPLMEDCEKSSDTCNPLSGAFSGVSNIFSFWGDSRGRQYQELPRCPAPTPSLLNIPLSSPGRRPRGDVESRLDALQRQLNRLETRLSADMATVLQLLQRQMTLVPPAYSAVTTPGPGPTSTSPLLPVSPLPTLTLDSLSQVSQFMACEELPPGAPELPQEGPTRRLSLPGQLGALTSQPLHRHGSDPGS
KCNK9 inh: human KCNK9 channel inhibition. HEK293 KCNK9, FluxOR thallium flux fluorescence; hits give low values. B-score at 10 µM. actives 1.2% (n = 310,000). AID 488922;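 active = ratio B-score over 3 SD below the library mean, with starting fluorescence within 5 SD of its mean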;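 note: negative B-score means less thallium flux so channel inhibition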
KCNQ1 pot: human KCNQ1 channel potentiation or activation | P51787 | CHO-K1 KCNQ1, thallium flux FluxOR fluorescence; hits give high values | B-score at 10 µM | actives 0.35% (n = 310,000);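 active = fluorescence ratio B-score, a plate-corrected score, at least three library SD, with initial intensity B-score within 5 SD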
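assay system = KCNQ1-transfected CHO-K1 cells | medium = assay buffer with matched DMSO | probe or stimulus = depolarizing K+/Tl+ stimulus, K2SO4 and Tl2SO4 each 12.5 mM in 5x stock | dosing = single dose | incubation = dye 90 min, compound 20 min, room temperature | detection = kinetic FluxOR fluorescence, 10 s baseline plus 110 s post-stimulus | evaluation = ratio B score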
PHOSPHO1 inh: PHOSPHO1 (human) inhibition; Q8TCT1; recombinant PHOSPHO1, absorbance phosphatase assay; inhibition, % at 13.3 µM; actives 1.1% (n = 290,000); AID 1565; in the data active = inhibition above about 60%
KCNQ1 inh: blocks the human KCNQ1 potassium channel. AID 2642. B-score at 10 µM. CHO-K1 KCNQ1, FluxOR thallium flux fluorescence; hits give high values. actives 1.3% (n = 310,000). P51787;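 active = compounds whose thallium flux B-score, printed positive for inhibition, exceeds three library SD while starting fluorescence stays within three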;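 note: channel opened by potassium depolarization with thallium stimulus after 20 min compound exposure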
KCNK3 inh: human KCNK3 channel inhibition, primary screen; O14649; CHO-KCNK3 thallium flux, FluxOR fluorescence; hits give low values; B-score at 10 µM; actives 0.84% (n = 340,000);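 active = B-score under library mean minus 4 SD, starting fluorescence ratio at most library mean plus 5 SD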;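 note: more negative B-score means stronger inhibition of thallium flux through KCNK3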
KCNK9 block conf: confirmation of human KCNK9 potassium channel inhibitors | shares compounds with KCNK9 inh | HEK293 KCNK9 cells, FluxOR thallium flux fluorescence | inhibition, % at 10 µM | actives 43% (n = 4,900) | AID 492992;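 active = thallium signal inhibited by more than 5 SD of the compound-free buffer control wells, on both duplicate plates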;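 note: 0% = assay buffer control wells without compound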
Kir2-1 spec: selectivity of KCNK9 modulators against mouse Kir2.1 | shares compounds with KCNK9 inh | Kir2.1 cells, FluxOR thallium flux fluorescence | inhibition, % at 10 µM | actives 4% (n = 4,900) | AID 492993;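 active = thallium signal drop more than 5 SD beyond the mean of the no-compound control wells, seen in both duplicate plates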;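 note: signal is fluorescence rise after thallium addition divided by baseline fluorescence; plate controls were assay buffer only for no effect and full block by chlorpromazine control for full effect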
KCNK9 uninduced: non-induced cell nonspecific activity of KCNK9 modulators; inhibition, % at 10 µM; non-induced KCNK9-HEK293, FluxOR thallium flux; actives 40% (n = 4,900); shares compounds with KCNK9 inh;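 active = thallium signal drop beyond 5 SD of the untreated control mean, on both duplicate plates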;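 note: plate controls were buffer only IC0 wells for no effect and SID17386958 at its maximal inhibitory level for full effect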
The depositor's hits bear a star; i = inactive; / = no result shown. Shown are actives, neighbours in structure and some others; about 4% of the full set was active somewhere.

SMILES | hERG rescue | KCNK9 inh | KCNQ1 pot | PHOSPHO1 inh | KCNQ1 inh | KCNK3 inh | KCNK9 block conf | Kir2-1 spec | KCNK9 uninduced
CCN(Cc1ccccc1)C(=O)CN1C(=O)NC2(CC(C)CC(C)(C)C2)C1=O (configuration not stated) | -12.5 | i | i | 22.6 | i | i | / | / | /
O=C(NCc1ccccc1)/C(=C/c1ccc(OC(F)F)cc1)c1ccccc1 | -7.3 | -11.4* | i | 0.8 | i | i | 40.0%* | i | 49.5%*
Cc1ccc(C#N)c(SCc2cc3c(cc2Cl)OCO3)n1 | -8.2 | i | i | 1.9 | i | i | / | / | /
O=C(Nc1ccccn1)c1ccc(Cl)c(S(=O)(=O)N2CCCC2)c1 | -16.2 | i | i | / | i | i | / | / | /
O=C(COC(=O)C1CCN(S(=O)(=O)c2ccc3c(c2)OCCO3)CC1)Nc1cc(C(F)(F)F)ccc1Cl | -2.7 | i | i | 9.1 | i | i | / | / | /
CCOc1ccccc1N/C=C/C(=O)C(C)(C)C | -8.5 | i | i | -50.4 | i | i | i | i | i
Cc1cc(C)n(CC(C)NCc2cn[nH]c2-c2cccc3ccccc23)n1 (configuration not stated) | -12.1 | i | i | -3.1 | i | i | / | / | /
CCN(CC)S(=O)(=O)c1ccc2nnn(O)c2c1 | -11.1 | i | i | 23.1 | i | i | / | / | /
CCOc1ccccc1NC(=O)N1CCC(C(=O)c2ccc(F)cc2)CC1 | -19.5 | -10* | i | 11.5 | i | i | 41.5%* | i | 36.5%*
Cc1ccc(NCc2nnc(SCc3ccc(C#N)cc3)n2Cc2ccco2)c(C)c1 | -15.4 | -18.9* | i | -7.4 | i | i | 66.5%* | i | 36.5%*
CCOc1cc(N2CCOCC2)c(OCC)cc1NC(=O)c1c(-c2ccccc2)noc1C | / | / | / | / | / | i | / | / | /
NC(=O)CC[C@@H]1NC(=O)[C@@H]2CCCN2C(=O)c2cc([N+](=O)[O-])cc(I)c2NCCC[C@@H](C(=O)NC(CC(=O)O)C(N)=O)NC1=O (some centres not stated) | / | / | / | -3.7 | / | / | / | / | /
NNC(=O)C(=O)/C=C1\NC2(CCCC2)Cc2ccccc21 | -7.8 | i | i | 1.5 | i | i | / | / | /
CN(Cc1cnccn1)Cc1nc(Cc2ccccc2Cl)no1 | -4.3 | i | i | 32.8 | i | i | / | / | /
N#Cc1ccc(COC(=O)CSc2nnc(C3CCCCC3)n2N)cc1 | -9.4 | i | i | 33.0 | i | i | / | / | /
CCOC(=O)Cc1csc(NC(=O)CC(C)(C)CC(=O)O)n1 | -5.3 | i | i | 28.5 | i | i | / | / | /
O=C1C(Cl)=C(NC2CCCCC2)C(=O)N1Cc1ccccc1 | -8.3 | i | i | -3.9 | i | i | i | i | i
Cn1nccc1C(=O)OCC(=O)Nc1ccccc1 | -7.2 | i | i | 34.8 | i | i | / | / | /
O=C1Nc2ccccc2/C1=C/c1cccnc1 | -13.6 | i | i | -0.6 | i | i | / | / | /
COc1ccc(CC(=O)NCc2nnc(SCC(=O)Nc3ccccc3)n2C)cc1 | -4.2 | i | i | 37.0 | i | i | / | / | /
CC(NC(=O)C1CCCC1)c1ccccc1 (configuration not stated) | / | / | / | / | / | i | / | / | /
COc1ccc(C(=O)C2CCCN(C(=O)CCc3scnc3C)C2)c(C)c1 (configuration not stated) | -9.9 | i | i | 3.4 | i | i | i | i | i

Source: PubChem
